Data set [1] deals with T1, Nitric oxide synthase 3 (Bos taurus) (UniProt P29473).
T1 sequence (whole entry): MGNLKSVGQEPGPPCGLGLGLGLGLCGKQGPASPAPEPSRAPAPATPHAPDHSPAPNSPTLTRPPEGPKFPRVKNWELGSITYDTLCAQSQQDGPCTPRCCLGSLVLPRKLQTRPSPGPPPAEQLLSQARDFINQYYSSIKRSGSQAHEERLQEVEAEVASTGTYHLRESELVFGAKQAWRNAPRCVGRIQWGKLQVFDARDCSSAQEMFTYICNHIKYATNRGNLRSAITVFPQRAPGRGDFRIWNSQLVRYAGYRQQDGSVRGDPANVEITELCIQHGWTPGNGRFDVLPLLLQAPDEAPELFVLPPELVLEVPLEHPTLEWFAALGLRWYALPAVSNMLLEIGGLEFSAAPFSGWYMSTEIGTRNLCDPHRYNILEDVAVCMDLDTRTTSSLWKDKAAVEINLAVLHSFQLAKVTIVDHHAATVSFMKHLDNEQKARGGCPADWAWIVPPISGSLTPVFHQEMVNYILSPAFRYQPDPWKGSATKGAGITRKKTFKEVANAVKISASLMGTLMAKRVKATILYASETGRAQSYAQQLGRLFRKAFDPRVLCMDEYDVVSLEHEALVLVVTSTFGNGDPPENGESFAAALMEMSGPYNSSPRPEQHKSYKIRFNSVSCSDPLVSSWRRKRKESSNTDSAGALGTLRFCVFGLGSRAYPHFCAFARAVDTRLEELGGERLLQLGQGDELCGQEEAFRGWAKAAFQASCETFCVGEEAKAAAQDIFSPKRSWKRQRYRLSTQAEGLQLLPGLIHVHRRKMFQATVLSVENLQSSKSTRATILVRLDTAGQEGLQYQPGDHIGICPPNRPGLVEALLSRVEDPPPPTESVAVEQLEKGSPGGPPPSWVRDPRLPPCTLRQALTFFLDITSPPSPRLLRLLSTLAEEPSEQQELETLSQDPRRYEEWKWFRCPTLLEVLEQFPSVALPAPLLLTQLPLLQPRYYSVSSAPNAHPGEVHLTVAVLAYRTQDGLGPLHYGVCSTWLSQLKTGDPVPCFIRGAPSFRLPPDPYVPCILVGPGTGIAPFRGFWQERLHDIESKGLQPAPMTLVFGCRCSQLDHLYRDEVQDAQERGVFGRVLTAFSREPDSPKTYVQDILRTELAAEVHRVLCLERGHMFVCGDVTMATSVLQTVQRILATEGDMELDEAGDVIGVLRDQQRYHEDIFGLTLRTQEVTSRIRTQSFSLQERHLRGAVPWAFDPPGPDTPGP
Briefly: Inhibition of full length N-terminal his-tagged bovine eNOS (2 to 1205 residues) expressed in Escherichia coli at 10 uM preincubated for 15 mins followed by NADPH addition and measured after 30 mins by HPLC analysis relative to control. Particulars: time 45.0 min. A digest of the protocol: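 Recombinant bovine eNOS in HEPES buffer with 2 mM CaCl2 plus the same cofactor mix as the iNOS assay (DTT, BSA, FMN, FAD, BH4, calmodulin, 10 μM L-Arg). Compound pre-incubated 15 min at 37 °C. NADPH-started reaction run 30 min at 37 °C, quenched with cold CH3CN. Read by OPA/NAC fluorescence HPLC. […] IC50 from seven concentrations in triplicate.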

Data set [2] deals with MDA-MB-231. Briefly: Antiproliferative activity against human MDA-MB-231 cells assessed as reduction in cell viability upto 100 uM measured after 5 days by PrestoBlue reagent based assay. The data set is classed as functional. The conditions noted are these: time 5.0 day. A digest of the protocol:
(§1)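 MDA-MB-231 cells grown in DMEM with 10% FBS and 2 mM L-glutamine. Seeded 2000 cells/well, grown 24 h, then treated 5 days over 0.001–100 μM in triplicate wells. Read with PrestoBlue (10% v/v, 120 min), fluorescence ex 540/em 590 nm. Normalized to 0.1% DMSO controls. EC50 from sigmoidal variable-slope fit, mean ± SD, n = 3 independent experiments.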

The target of the next data set is T2, Nitric oxide synthase 3 (Bos taurus, UniProt P29473).
T2 sequence (P29473 whole entry): T1 sequence (whole entry)
The experiment in a line: Inhibition of full length N-terminal his-tagged bovine eNOS (2 to 1205 residues) expressed in Escherichia coli preincubated for 15 mins followed by NADPH addition and measured after 30 mins by HPLC analysis. A digest of the protocol:
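Recombinant bovine eNOS in HEPES buffer with 2 mM CaCl2 plus the same cofactor mix as the iNOS assay (DTT, BSA, FMN, FAD, BH4, calmodulin, 10 μM L-Arg). NADPH-started reaction run 30 min at 37 °C, quenched with cold CH3CN. Read by OPA/NAC fluorescence HPLC. IC50 from seven concentrations in triplicate.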

For data set [3], the system named is MDA-MB-231. The experiment in a line: Antiproliferative activity against human MDA-MB-231 cells assessed as reduction in cell viability measured after 5 days by PrestoBlue reagent based assay. The data set is classed as functional. The conditions noted are these: MDA-MB-231, 120 h. A digest of the protocol:
as §1

Data set [4] addresses T3, Nitric oxide synthase, inducible (Homo sapiens, UniProt P35228). The experiment in a line: Inhibition of N-terminal his6-tagged recombinant human iNOS expressed in Escherichia coli preincubated for 15 mins followed by NADPH addition and measured after 30 mins by HPLC analysis. A digest of the protocol: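 Recombinant human iNOS in 100 mM HEPES pH 7.4 with 0.1 mM CaCl2, 1 mM DTT, 0.5 mg/mL BSA, 10 μM FMN, 10 μM FAD, 30 μM BH4, 10 μg/mL calmodulin and 10 μM L-Arg. NADPH added to start the reaction, run 30 min at 37 °C, stopped with cold CH3CN. IC50 from seven concentrations in triplicate, mean ± SD.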

The target of data set [5] is T3, Nitric oxide synthase, inducible. Briefly: Inhibition of N-terminal his6-tagged recombinant human iNOS expressed in Escherichia coli at 1 uM preincubated for 15 mins followed by NADPH addition and measured after 30 mins by HPLC analysis relative to control. Particulars: time 45.0 min. The method in brief:
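Recombinant human iNOS in 100 mM HEPES pH 7.4 with 0.1 mM CaCl2, 1 mM DTT, 0.5 mg/mL BSA, 10 μM FMN, 10 μM FAD, 30 μM BH4, 10 μg/mL calmodulin and 10 μM L-Arg. Compound pre-incubated 15 min at 37 °C. NADPH added to start the reaction, run 30 min at 37 °C, stopped with cold CH3CN. Product measured by OPA/NAC derivatization and fluorescence HPLC (ex 335/em 439 nm). […] IC50 from seven concentrations in triplicate, mean ± SD.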

The target is the same in data set [6]. Briefly: Inhibition of iNOS (unknown origin).
Data set [7] is described as follows: Metabolic stability in rat liver microsome assessed as half life pretreated for 5 mins followed by NADPH and measured after 60 mins by HPLC analysis. The data set is classed as ADME. The conditions noted are these: liver microsomes, time 65 min. The method in brief: (§2)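 Compound from 2 mM DMSO stock diluted in PBS with Sprague–Dawley rat liver microsomes and warmed 5 min at 37 °C. NADPH (10 mM stock) added, incubated 60 min at 37 °C, quenched with cold CH3CN and centrifuged. At least three repeats, verapamil as positive control. CLint scaled using 45 mg microsomal protein/g liver and 40 g liver/kg body weight.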
(Liver microsomes are vesicles of endoplasmic reticulum, rich in cytochrome P450 enzymes.)

The subject of data set [8] is MDA-MB-231. Briefly: Inhibition of cell migration in human MDA-MB-231 cells assessed as reduction in wound closure incubated for 24 hrs by microscopic analysis. Also noted: scale not given: the % may be the effect or the level left. In kind it is functional. A digest of the protocol: (§3)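 MDA-MB-231 cells seeded 20×10^4 cells/well, incubated 12 h, then serum-starved (1% FBS) for 24 h. Monolayer scratched with a pipette tip, washed with PBS and treated at 25 μM in starvation medium, with 0.1% DMSO as control. Wound imaged at 0 and 24 h (4× objective). Wound area measured to give percent closure.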

Data set [9] concerns MCF-12A. Briefly: Antiproliferative activity against human MCF-12A cells assessed as reduction in cell viability at 50 uM measured after 5 days by PrestoBlue reagent based assay relative to control. In kind it is functional. Particulars: time 5 day. The method in brief: (§4)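 MCF-12A cells grown in DMEM/F12 (1:1) with 5% equine serum, EGF, hydrocortisone, cholera toxin and insulin, at 37 °C and 5% CO2. Seeded 2000 cells/well in triplicate and grown 24 h, then treated 5 days. Read with PrestoBlue (10% v/v, 120 min), fluorescence ex 540/em 590 nm. Viability normalized to 0.1% DMSO-treated cells (100%).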

Data set [10] can be described thus: Metabolic stability in rat liver microsome assessed as hepatic clearance pretreated for 5 mins followed by NADPH and measured after 60 mins by HPLC analysis. In kind it is ADME. Particulars: liver microsomes, time 65 min. A digest of the protocol: as §2
The subject of data set [11] is MCF-12A. The experiment in a line: Antiproliferative activity against human MCF-12A cells assessed as reduction in cell viability measured after 5 days by PrestoBlue reagent based assay. The data set is classed as functional. The conditions noted are these: 120 h. A digest of the protocol: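 MCF-12A cells (DMEM/F12 1:1, 5% equine serum, EGF, hydrocortisone, cholera toxin, insulin) seeded 2000 cells/well, grown 24 h, then exposed 5 days to 0.001–100 μM in triplicate. Read with PrestoBlue (10% v/v, 120 min), ex 540/em 590 nm. Normalized to 0.1% DMSO controls. EC50 from sigmoidal variable-slope fit, mean ± SD of 3 independent experiments.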

Another data set relates to MDA-MB-231 (human). The experiment in a line: Potency index, ratio of 1400W EC50 to test compound EC50 for antiproliferative activity against human MDA-MB-231 cells assessed as reduction in cell viability measured after 5 days by PrestoBlue reagent based assay. The conditions noted are these: time 5 day.
The subject of data set [12] is MCF-12A. Briefly: Antiproliferative activity against human MCF-12A cells assessed as reduction in cell viability at 25 uM measured after 5 days by PrestoBlue reagent based assay relative to control. The data set is classed as functional. The conditions noted are these: time 5.0 day. A digest of the protocol:
as §4

The test system of data set [13] is MDA-MB-231. The experiment in a line: Inhibition of cell migration in human MDA-MB-231 cells assessed as reduction in cell motility incubated for 24 hrs by scratch wound healing assay. In kind it is functional, cell-based. The method in brief:
as §3

Structures are written as SMILES. Activity calls are given as the source filed them. The rule behind the calls is not given here. A value given as a limit tells only on which side of the number the result lay.

Usually inhibition stands for the drop in the measured response relative to a control, in per cent. Usually IC50 stands for the concentration needed to halve the response being measured. The EC50 is the midpoint of the concentration-response curve. The half-life is how long it takes for the measured level to halve. What is called CLint scaled is the rate of metabolic loss divided by the concentration.

T3 sequence (P35228 whole entry): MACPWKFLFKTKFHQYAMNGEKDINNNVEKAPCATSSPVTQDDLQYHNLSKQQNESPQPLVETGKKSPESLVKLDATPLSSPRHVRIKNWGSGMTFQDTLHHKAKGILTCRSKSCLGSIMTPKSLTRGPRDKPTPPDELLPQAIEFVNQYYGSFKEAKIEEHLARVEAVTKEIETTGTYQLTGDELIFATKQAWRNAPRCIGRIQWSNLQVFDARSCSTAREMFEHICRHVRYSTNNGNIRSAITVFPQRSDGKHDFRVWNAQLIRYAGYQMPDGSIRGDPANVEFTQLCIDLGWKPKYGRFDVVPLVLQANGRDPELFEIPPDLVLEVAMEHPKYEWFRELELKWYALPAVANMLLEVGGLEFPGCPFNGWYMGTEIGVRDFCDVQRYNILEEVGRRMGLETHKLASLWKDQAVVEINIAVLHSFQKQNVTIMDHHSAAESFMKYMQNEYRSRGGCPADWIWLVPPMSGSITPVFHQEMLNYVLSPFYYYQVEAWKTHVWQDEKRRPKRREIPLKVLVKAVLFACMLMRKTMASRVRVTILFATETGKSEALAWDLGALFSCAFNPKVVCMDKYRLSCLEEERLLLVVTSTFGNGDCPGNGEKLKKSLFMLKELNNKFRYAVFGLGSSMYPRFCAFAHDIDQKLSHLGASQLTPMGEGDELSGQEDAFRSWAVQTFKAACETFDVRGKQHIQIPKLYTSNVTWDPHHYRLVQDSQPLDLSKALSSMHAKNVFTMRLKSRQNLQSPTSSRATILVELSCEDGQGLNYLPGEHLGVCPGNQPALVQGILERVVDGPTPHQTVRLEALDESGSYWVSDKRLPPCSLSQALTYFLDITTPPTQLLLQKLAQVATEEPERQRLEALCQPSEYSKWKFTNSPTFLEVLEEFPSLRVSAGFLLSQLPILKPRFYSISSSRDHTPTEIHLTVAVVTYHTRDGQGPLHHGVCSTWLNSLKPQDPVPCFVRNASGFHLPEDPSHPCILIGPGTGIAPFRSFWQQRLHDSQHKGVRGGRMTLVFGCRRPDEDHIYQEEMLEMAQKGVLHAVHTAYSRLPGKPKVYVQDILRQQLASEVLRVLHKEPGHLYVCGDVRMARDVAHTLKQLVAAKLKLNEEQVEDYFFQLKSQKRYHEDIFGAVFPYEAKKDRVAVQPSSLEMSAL

Turning to `N=C(NCc1ccc(NS(=O)(=O)c2ccc([N+](=O)[O-])cc2)cc1)c1ccccc1`, the inhibition entry in data set [1] was “inactive”. In the data set on MDA-MB-231 [2], the result was inactive. The IC50 on Nitric oxide synthase 3 is > 50 µM; in data set [4], 0.832 µM. Moreover, the EC50 with MDA-MB-231 [3] was > 100 µM. Also, in data set [5], the inhibition came to 52%.

Take `CC(=N)NCc1ccc(NS(=O)(=O)c2ccc([N+](=O)[O-])cc2)cc1`: the inhibition result in data set [1] and in [5] was “inactive” each time.

Consider `N=C(NCc1cccc(CNS(=O)(=O)c2ccc([N+](=O)[O-])cc2)c1)c1ccc(Cl)cc1`, for which the results for the inhibition in data set [1] and in data set [5] were 19% and 65%, respectively.

For the compound `N=C(NCc1ccc(NS(=O)(=O)c2ccc([N+](=O)[O-])cc2)cc1)c1ccc(Cl)cc1`, the inhibition in data set [1] was 46%; in data set [5], 69%.

In the case of `CC(=N)NCc1cccc(CNS(=O)(=O)c2ccc(C)cc2)c1`, the inhibition entry in data set [1] and in [5] was “inactive” throughout.

Consider `Cc1ccc(S(=O)(=O)NCc2cccc(CNC(=N)c3ccc(Cl)cc3)c2)cc1`, for which the inhibition in data set [1] came out at 18%; in data set [5], 72%.

As for `CC(=N)NCc1cccc(CN)c1` [1400W], the EC50 in the data set with MDA-MB-231 [3] is > 100 µM.

On to `N=C(NCc1ccc(NS(=O)(=O)c2ccc([N+](=O)[O-])cc2)cc1)c1ccc(C(F)(F)F)cc1`, for which the inhibition entry in data set [1] and in data set [5] was “inactive” throughout.

For `N=C(NCc1cccc(CNS(=O)(=O)c2ccc([N+](=O)[O-])cc2)c1)c1ccccc1`, the inhibition in data set [1] is 35%; in data set [5], 71%.

As to `COC(=O)[C@@H](N)CCCNC(=N)N[N+](=O)[O-]` [L-NAME], the IC50 in data set [6] was 13.5 µM.

For `Br.Cc1ccc(S(=O)(=O)NCc2cccc(CNC(=N)c3ccccc3)c2)cc1`, the half-life in [7] worked out at 38 min. Also, the inhibition result in data set [1] was “inactive”. In addition, the Activity is listed as 15% with MDA-MB-231 [8] and 91% in the data set on MCF-12A [9]. For the same compound, the half-inhibitory concentration (IC50) against Nitric oxide synthase 3 is > 50 µM; in data set [4], 0.065 µM. Moreover, the values for the EC50 in the data set with MDA-MB-231 [3] and with MCF-12A [11] were 24.7 µM and 79 µM, respectively. The CLint scaled in data set [10] turned out to be 39.6 mL/min/kg. Also, the “Ratio EC50” value in the data set with MDA-MB-231 (human) is given as 4. For the same compound, the outcome in the data set on MCF-12A [12] was inactive. For the same compound, the inhibition in data set [5] was 83%. In the data set on MDA-MB-231 [13], the outcome was Active.

As to `Cc1ccc(S(=O)(=O)NCc2cccc(CNC(=N)c3ccc(C(F)(F)F)cc3)c2)cc1`, the inhibition in data set [1] was found to be 28%; in [5] it was 59%.

Regarding `N=C(NCc1cccc(CNS(=O)(=O)c2ccc([N+](=O)[O-])cc2)c1)c1ccc(C(F)(F)F)cc1`, the figures for the inhibition in [1] and in [5] were 26% and 72%, respectively.

Source of the values: ChEMBL document CHEMBL5321206, “New amidine-benzenesulfonamides as iNOS inhibitors for the therapy of the triple negative breast cancer” (Eur J Med Chem, 2023).
